Read-outs that look alike come from different tables or passages of the source.
Key:
[1] = assay type: in vivo, human; conditions: for Tmax / Vd/F: male, human, plasma, po
In short: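 Healthy subjects received a single oral 20 mg test-compound dose with 240 ml water after an overnight fast, continued to 4 h. Period 2, after a 5−7 day washout: CYP3A4 inhibitor 400 mg orally once daily for 7 days, co-dosed on day 5. Plasma was sampled predose–72 h, acidified (citrate, pH 1.5) and run by chiral LC-MS. Ratios: ANOVA (log values, period and subject effects), least-square geometric means, 90% CI.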

MDR1 = conditions: in vitro studies, no reference given; cited from earlier work
[2] = cited from earlier work
OATP1B3 = conditions: in vitro studies, no reference given; cited from earlier work
CYP1A2 = conditions: [14C]-apremilast, in vitro; cited from earlier work
CYP3A4 = conditions: [14C]-apremilast, in vitro; cited from earlier work
[3] = assay type: in vivo, human
In short: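 Healthy subjects fasted overnight and received a single oral 30 mg test-compound dose in each of three periods. After a 4-day washout, it was followed 5 min later by 600 mg i.v. inducer over 30 min. Then 600 mg oral inducer daily on days 7–21, co-dosed on day 20. Plasma (predose–48 h) was citric-acid stabilised, extracted with MTBE and run by achiral LC-MS. Ratios: ANOVA of log values, geometric-mean 90% CI.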

CYP2A6 = conditions: [14C]-apremilast, in vitro; cited from earlier work
OATP1B1 = conditions: in vitro studies, no reference given; cited from earlier work
[4] = acidic conditions; no reference given; cited from earlier work
[5] = midazolam with rifampicin; cited from earlier work
[6] = apremilast 20 mg with ketoconazole 400 mg once daily vs alone
[7] = apremilast given with ketoconazole vs alone
[8] = with ketoconazole vs apremilast 20 mg alone, least-square geometric means
[9] = multiple oral doses of rifampicin vs apremilast alone
[10] = with i.v. rifampicin vs apremilast 30 mg alone, least-square geometric means

For `CCOc1cc(C(CS(C)(=O)=O)N2C(=O)c3cccc(N)c3C2=O)ccc1OC` (stereo not drawn) [CC-10055], the concentrations in urine ([1]; KETO study) was “no detectable concentrations” and the “overall metabolite to parent ratios in plasma” value ([1]; KETO study) was no more than 5%.
In the case of `CCOc1cc([C@@H](CS(C)(=O)=O)N2C(=O)c3cccc(NC(C)=O)c3C2=O)ccc1OC` [apremilast], the transporter substrate (MDR1) is listed as “is a MDR1 substrate”, the “dose excreted unchanged in urine” value [2] is listed as 3% and the transporter substrate (OATP1B3) is listed as “not a substrate”. For the same molecule, the “rate of metabolism by CYP isoform” value (CYP1A2) was “lower rates of metabolism”, the “fraction of apremilast excreted unchanged in the urine” value ([1]; KETO study, overall) was less than 5% and the CL/F ([1]; apremilast 20 mg single oral dose alone, n = 18, arithmetic mean (SD)) was 10.2 (3.5) l h^−1. The “increase of AUC(0,∞) by ketoconazole” value [1, 6] was “≈ 36%”, the “increase of Cmax by ketoconazole” value [1, 6] was 5% and the “change in renal clearance” value [1, 7] was “no meaningful change”. For the same molecule, the “increase in the percentage of urinary excretion” value [1, 7] was “approximately 36%”, the Tmax [1] was 4 h and the Vd/F [1] was 84 L. For the same molecule, the Tmax ([1]; 20 mg) was 2.5 h, the Vd/F ([1]; 20 mg) was 111 L and the “AUC(0,∞) Ratio (90% CI)” value [1, 8] was 136.4 (126.2, 147.5) %. For the same molecule, the “CL/F Ratio (90% CI)” value [1, 8] was 73.3 (67.8, 79.2) %, the “Cmax Ratio (90% CI)” value [1, 8] was 104.9 (92.2, 119.3) % and the “Vz/F Ratio (90% CI)” value [1, 8] was 77.5 (69.8, 86.1) %. The “t1/2 Ratio (90% CI)” value [1, 8] was 106.5 (100.3, 112.7) %, the “rate of metabolism by CYP isoform” value (CYP3A4) was “high rate” and the “increase in Cmax” value ([3]; after i.v. rifampicin vs apremilast alone) was 13%. For the same molecule, the CL/F ([3]; apremilast 30 mg single oral dose alone, n = 21, arithmetic mean (SD)) was 10.0 (3.02) l h^−1, the Tmax ([3]; apremilast 30 mg single oral dose alone, n = 21, median (range)) was 2.0 (0.5–5.0) h and the Tmax ([3]; both, human, plasma, oral) was 1.25 h. It also gave a Vd/F ([3]; both, human, plasma, oral) of 115 L, a Tmax ([3]; both, human, plasma, po) of 1 h and a Vd/F ([3]; both, human, plasma, po) of 342 L. The half-life ([3]; both, human, plasma, po) was 6.31 h, the Tmax ([3]; both, human, plasma, po, 30 mg) was 2 h and the Vd/F ([3]; both, human, plasma, po, 30 mg) was 119 L. The half-life ([3]; both, human, plasma, po, 30 mg) was 8.2 h, the “decrease of Cmax” value [3, 9] was “approximately 43%” and the “decrease of mean AUC(0,∞)” value [3, 9] was “≈ 72%”. For the same molecule, the “increase of apremilast clearance” value [3, 9] was “≈ 3.6 fold”, the “AUC(0,∞) Ratio (90% CI)” value [3, 10] was 95.71 (88.0, 104.1) % and the “Cmax Ratio (90% CI)” value [3, 10] was 113.1 (103.2, 123.9) %. For the same molecule, the “rate of metabolism by CYP isoform” value (CYP2A6) was “lower rates of metabolism”, the transporter substrate (OATP1B1) was “not a substrate” and the stability [4] was “stable”.
In the case of `Cc1ncc2n1-c1ccc(Cl)cc1C(c1ccccc1F)=NC2` [midazolam], the “exposure relative to administration alone” value [5] is listed as 4%.

Source: PMC4238785 (British Journal of Clinical Pharmacology, 2014)
